PG9 Ab binder: binders of HIV-1 gp120 antibody PG9, primary screen, biochemical, TR-FRET; inhibition, % at 6.7 µM; HIV-1 gp120 / PG9 antibody interaction; hit rate 0.43% among 360,000; AID 624416, 2012; TR-FRET gp120-PG9 antibody binding; in the data active = inhibition above about 8.5%
NR2E3 ag-1: NR2E3 agonists in two-hybrid cells, primary screen, cell-based, luminescence, CHO-S, Gal4-NCOR/VP16-NR2E3; Photoreceptor-specific nuclear receptor (Homo sapiens), Q9Y5X4; luciferase; inhibition of corepressor binding, % at 3.98 µM; hit rate 0.35% among 360,000; AID 602229, 2012;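 active = inhibition above the mean of all tested compounds plus 3 SD, cut at about 70% in these data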;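 also: higher means lower luciferase signal from less NR2E3 corepressor binding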
NR1D1 modulator: modulators of Rev-erb alpha DNA binding, primary screen, biochemical, FITC-DNA, fluorescence polarization, uHTS | Nuclear receptor subfamily 1 group D member 1 (Homo sapiens), P20393 | Rev-erbα–FITC-DNA binding, 90 min | activity, % at 10 µM | hit rate 0.79% among 370,000;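 active = activity above about 14%, limit read from the data; passing the limit was not always enough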
Target sequence (P20393 whole entry, looked up): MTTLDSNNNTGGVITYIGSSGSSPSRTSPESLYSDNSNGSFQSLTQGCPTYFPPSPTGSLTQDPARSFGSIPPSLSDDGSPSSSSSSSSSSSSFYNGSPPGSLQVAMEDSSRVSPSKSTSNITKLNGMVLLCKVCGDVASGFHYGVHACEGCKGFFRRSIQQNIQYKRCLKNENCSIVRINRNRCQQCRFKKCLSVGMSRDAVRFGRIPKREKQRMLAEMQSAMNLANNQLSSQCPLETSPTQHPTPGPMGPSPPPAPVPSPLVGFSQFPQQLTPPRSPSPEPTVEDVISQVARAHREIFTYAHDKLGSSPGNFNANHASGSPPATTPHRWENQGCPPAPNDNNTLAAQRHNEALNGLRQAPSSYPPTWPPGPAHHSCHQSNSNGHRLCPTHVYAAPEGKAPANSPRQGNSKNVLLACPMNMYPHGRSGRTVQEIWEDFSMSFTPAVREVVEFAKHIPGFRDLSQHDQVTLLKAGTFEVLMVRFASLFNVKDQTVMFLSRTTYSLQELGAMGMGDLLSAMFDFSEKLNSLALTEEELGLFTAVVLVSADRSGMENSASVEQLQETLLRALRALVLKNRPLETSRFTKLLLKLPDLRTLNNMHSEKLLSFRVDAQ
NR2E3 ag-2: inhibitors of NR2E3-RetCOR corepressor binding, primary screen, NR2E3 agonist project, biochemical, TR-FRET, GST-NR2E3, biotin-RetCOR; 1536-well; hit rate 0.12% among 320,000; Photoreceptor-specific nuclear receptor (Homo sapiens), Q9Y5X4; inhibition of corepressor binding, % at 4.78 µM;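 active = percent inhibition above the cutoff of mean plus 3 SD of all tested compounds, set per screening campaign, cut at about 20% in these data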
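Material: NR2E3–RetCOR corepressor complex | Quantity: 1.35 nM GST-tagged NR2E3 final | Schedule: 5 h at 4 °C | Replication: Singlicate compound wells | Reagent: RetCOR corepressor, biotinylated, 7 nM | Controls: Biotin wells as high control, 0.6% DMSO wells as low control | Signal: TR-FRET, Eu(K)-anti-GST donor, streptavidin-D2 acceptor, ex 340, em 617/671 nm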
Neddylation inh: inhibitors of cullin neddylation, primary screen, biochemical, TR-FRET, uHTS, NAE and Ubc12 | calls only at 25 µM | hit rate 0.58% among 360,000 | AID 651699, 2012; in the data active = inhibition above about 36%
NR2E3 ag confirm: NR2E3 agonist confirmation in cells, cell-based, luminescence, CHO-S two-hybrid; shares compounds with NR2E3 ag-1; CHO-S mammalian two-hybrid NR2E3-NCOR, luciferase luminescence; inhibition, % at 3.98 µM; hit rate 51% among 2,300; AID 624378, 2012;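 active = average inhibition above a cutoff equal to the mean inhibition of all tested compounds plus one SD, cut at about 70% in these data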
VP16 counter: GAL4-VP16 reporter modulators, confirmation, counter-screen for NR2E3 agonist project, cell-based, luminescence, CHO-S, high throughput; CHO-S GAL4-VP16 luciferase reporter; shares compounds with NR2E3 ag-1; hit rate 29% among 2,300; inhibition, % at 3.98 µM;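 active = mean inhibition above a cutoff equal to the average over all tested compounds plus one standard deviation, cut at about 70% in these data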;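 also: luciferase from a UAS reporter driven by GAL4-VP16 transactivation; higher means less reporter light so more repression of VP16 activity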
Hits are given with their value; - = inactive; . = no result given. The list is not random: actives were taken first. Their share in the collection is about 2%.

SMILES	PG9 Ab binder	NR2E3 ag-1	NR1D1 modulator	NR2E3 ag-2	Neddylation inh	NR2E3 ag confirm	VP16 counter
c1ccc2c(c1)OCC(CNc1ncnc3sccc13)O2 (centres undefined)	-	84	.	-	-	97	87
CCCC[C@@H](CC)COC(=O)C(C#N)=C(c1ccccc1)c1ccccc1	.	.	-	.	.	.	.
Cc1cccc(C)c1-n1nnnc1SCC(=O)c1c(N)n(C2CC2)c(=O)[nH]c1=O	-	-	-	.	-	.	.
Fc1ccccc1CNc1ncnc2sccc12	-	100	-	-	-	88	71
Cc1cccc(-n2c(-c3ccc(Br)o3)n[nH]c2=S)c1	-	-	-	-	-	.	.
COc1ccccc1CNC(=O)NC1CCN(CC(=O)Nc2ccc3c(c2)OCCO3)CC1	.	.	-	.	.	.	.
O=C(c1ccc(O)c(Br)c1)c1cc(Br)ccc1O	-	85.0	-	.	-	96.2	74.2
Cc1ccc(Nc2c(-c3ccccn3)nc3cc(C)ccn23)cc1	-	-	-	-	.	98.7	86.9
O=C(C=P(c1ccccc1)(c1ccccc1)c1ccccc1)c1ccccc1-c1ccccc1C(=O)C=P(c1ccccc1)(c1ccccc1)c1ccccc1	-	98.4	-	.	-	99.5	87.4
CCOc1ccc(NC(=O)c2cn(-c3ccc(OCC)cc3)c(=O)c3cc(OC)c(OC)cc23)cc1	-	-	-	-	-	.	.
CCOc1ccc(/C(CCC(=O)O)=N/NC(=S)NCCc2ccccc2)cc1	-	-	-	-	-	-	-
Cc1ccccc1OCCCCc1c(C)n[nH]c1C	-	70.7	-	-	-	91.5	-
CC(=O)N(CC(=O)Nc1nn(-c2ccccc2)nc1C(N)=O)Cc1ccccc1	-	-	-	-	.	.	.
COc1ccccc1N1CCN(C(=O)c2cc3c(C)nc4ccccc4c3o2)CC1	-	-	-	-	-	-	-
COc1cc(OC)cc(-c2cc3nc(C)c(CCC(=O)O)c(C)n3n2)c1	-	-	-	-	.	-	-
CCn1c(/C=C/c2c[nH]c3ccccc23)nc2ccccc2c1=O	-	-	-	-	-	.	.
CCCCCCCCN1C(=O)[C@@H](CC(=O)NCCCCc2ccccc2)C[C@@]2(C(=O)OC)C1=C[C@H](C1CCCC1)O[C@@H]2C	-	.	-	.	.	.	.
O=Cc1ccc(O)c2ncccc12	.	-	.	.	.	-	-
Cc1nc2ccc(NS(=O)(=O)c3ccc(C)c(C)c3)cc2s1	-	81.3	-	-	-	95.9	80.1
O=[N+]([O-])c1ccc(S(=O)(=O)Nc2nnc(C(F)(F)F)s2)cc1	-	-	-	-	-	.	.
CCCCCCn1c(=O)c(-c2ccccc2)c(O)c2ccccc21	-	-	-	-	.	.	.
Cc1cccc(C)c1Cn1c(C)c(C(=O)NCc2ccc([N+](=O)[O-])cc2)sc1=O	-	-	-	.	-	.	.
O=C1CN(C(=O)COC(=O)c2c(F)cccc2Cl)c2ccccc2N1	-	-	-	.	-	.	.
Cc1ccc(Nc2c(-c3ccccn3)nc3ccc(C)cn23)cc1	-	-	-	-	-	97.2	-
CCCCCCCCCS(=O)(=O)N/N=C/c1cccc([N+](=O)[O-])c1	-	-	-	-	-	-	-
CC(=NNC(=S)Nc1ccccc1Cl)c1ccccn1	-	86	-	.	-	-	-
COc1ccc(CCNc2ncnc3sccc23)cc1OC	-	90	-	-	-	98	90
COc1ccc(CN(C)C(=O)c2cc(-c3ccccc3)nc3ccc(C)cc23)c(OC)c1	-	-	-	.	-	.	.
CC(=O)OC12CCCN(C1)/C(=C/c1cccnc1)C2 (centres undefined)	.	.	-	.	.	.	.
